Assay results reported in article PMC4627693 (Chemistry & biology, 2014).
Where a SMILES comes first, the peptide text is derived from it. The star is where a group is joined. Biotin = O=C1N[C@H]2[C@H](CS[C@H]2CCCCC(=O)*)N1; AEEA = NCCOCCOCC(=O)O

Experiments:
Type in all cases: binding
c-Src [1] = conditions: no adenine mimetic; 20 μM crosslinker, 4 μM c-Src, 25 mM HEPES pH 6.5; NaBH4 quench; LC-MS
c-Src [2] = conditions: peptide 74 μM, 4 μM c-Src, 20 μM crosslinker 2; three hour time course; LC-MS
How it was run: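 c-Src (4 μM) in PBS pH 8 incubated with acrylate crosslinker (20 μM; DMSO 0.025% final) and biotinylated cysteine-containing quasi-substrate peptide (74 μM) over 3 h. Samples quenched with NaBH4 in cold MeOH and analysed by ESI LC-MS on a C4 column with deconvolution. Crosslinked product expressed as % of total c-Src.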

recombinant c-Src = conditions: crosslinker 2 (20 μM), HCT-15 lysate
How it was run: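 HCT-15 lysate diluted in reaction buffer to 2 mg/mL (500 μL), with MgCl2 and 4 pmol recombinant c-Src added. Crosslinker (20 μM) added for 10 min at room temperature, then biotinylated Cys peptide (5–40 μM final) for 25 min. Urea lysis buffer added, then streptavidin-agarose capture for 1 h at room temperature with shaking. Beads washed in 4M urea and boiled in reducing Laemmli buffer. Anti-Src western blot read by infrared imaging, giving % of a total-c-Src standard. Duplicates; two experiments.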

[3] = tested on: c-Src-imine (c-Src-1 complex); experiment: Thiol reaction with Src-imine
How it was run: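 c-Src (4 μM) pre-labelled 15 min with dialdehyde crosslinker (20 μM) in 25 mM HEPES pH 6.5, not quenched. Imine adduct then treated with 2-methylbenzylmercaptan (50 μM–1 mM) or Cys peptide (25–400 μM). Products analysed by ESI LC-MS with deconvolution. Duplicate points, representative of three experiments, error shown as SEM.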

c-Src-acrylamide = c-Src-acrylamide (Gallus gallus, UniProt P00523); experiment: Thiol reaction with Src-acrylamide, LC-MS; conditions: 4 μM c-Src-acrylamide (crosslinker 2), 25 minutes, room temperature
How it was run: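 Recombinant c-Src (4 μM final) was pre-labelled with 20 μM crosslinker in PBS pH 8 (0.025% DMSO final) for 15 min without quench. It was then reacted with 2-methylbenzylmercaptan (50 μM-1 mM) or Cys-containing peptide (25-400 μM) to give a dose-response. Products were read by LC-ESI-MS (C4 column, deconvoluted spectra). Data are duplicate points (SEM), from three separate experiments.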

O=Cc1ccsc1C=O [thiophene dialdehyde]
product (adduct) formed with c-Src (c-Src [1]): almost undetectable

Biotin-ZZRPRTSCF [Cys-Aktide]
crosslinked product formation over time course (in words) (c-Src [2]): reacted more slowly than Cys-Srctide, and did not reach completion | c-Src captured at lowest peptide concentration (in words) (recombinant c-Src; 5 μM peptide, 25 minutes): not captured at a detectable level | percentage of c-Src recovered vs negative control (recombinant c-Src; 40 μM peptide): significantly above the negative control | yield of c-Src compared with Cys-Srctide (recombinant c-Src; 25 minutes): less than that of Cys-Srctide

Cc1ccccc1CS [2-methylbenzylmercaptan, reference compound]
product formation with c-Src-1 complex (Src-imine) ([3]; at high concentrations (50 μM-1 mM range), 4 μM c-Src-imine, 25 minutes, room temperature, LC-MS): significant product formation | crosslinked product formation with Src-acrylamide adduct (c-Src-acrylamide): much less efficient

CC[C@H](C)[C@H](NC(=O)COCCOCCNC(=O)COCCOCCNC(=O)CCCC[C@@H]1SC[C@@H]2NC(=O)N[C@@H]21)C(=O)N[C@@H](CS)C(=O)NCC(=O)N[C@@H](CCC(=O)O)C(=O)N[C@@H](Cc1ccccc1)C(=O)N[C@@H](CCCNC(=N)N)C(=O)N[C@@H](CCCNC(=N)N)C(=O)N[C@@H](CCCNC(=N)N)C(N)=O [Cys-Srctide] ({Biotin-AEEA-AEEA}-ICGEFRRR-NH2; C-terminus assumed)
overall yield of the reaction with dialdehyde crosslinker 1 ([3]; dialdehyde-based crosslinker (earlier strategy), LC/MS): below the limit of detection | crosslinked product formation with c-Src-1 complex ([3]; peptide concentrations exceeding 200 μM, 4 μM c-Src-imine, room temperature, LC-MS): no product formation was detected | crosslinked product formation with Src-acrylamide adduct (c-Src-acrylamide): significant crosslinked product | crosslinked product formation over time course (in words) (c-Src [2]): proceed to completion | c-Src captured at lowest peptide concentration (recombinant c-Src; 5 μM peptide, 25 minutes): roughly 1%

Biotin-ZZRRADDCDDDD [Cys-CK2tide]
crosslinked product (percentage of total c-Src) (c-Src [2]): less than 10%
